Measurements from ChEMBL document CHEMBL1833940, “Discovery of 3-(2,6-dichloro-3,5-dimethoxy-phenyl)-1-{6-[4-(4-ethyl-piperazin-1-yl)-phenylamino]-pyrimidin-4-yl}-1-methyl-urea (NVP-BGJ398), a potent and selective inhibitor of the fibroblast growth factor receptor family of receptor tyrosine kinase” (J Med Chem, 2011).
pIC50: −log10 of the molar value.

What was measured:
UMUC3 = experiment: Antiproliferative activity against human UM-UC-3 cells after 72 hrs; type: functional, cell-based; details: UMUC3, 72 h
Procedure, shortened: (§1)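 Bladder cancer lines from ATCC or DSMZ were seeded in 96-well plates (RT4, RT112 at 8500 cells/well; others at 5000 cells/well) in growth medium. Compound dilutions or DMSO were added 24 h later and incubated 72 h. Cells were fixed with glutaraldehyde, stained with 0.05% methylene blue and eluted with 3% HCl, then OD650 nm was read.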

Tumour [1] = experiment: Drug uptake in tumour of nude Rowett rat bearing human RT112 cells at 4.25 mg/kg, po administered as a single dose after 24 hrs by LC-MS/MS analysis; type: ADME, organism-based, Neoplasm, RT-112; set-up: dose 4.25 mg/kg, route oral; details: in vivo
Procedure, shortened: (§2)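 Nude Rowett rats bearing subcutaneous RT112 tumors (n = 4) received a single gavage of monophosphate salt at 4.25 or 8.51 mg/kg free base in acetate buffer pH 4.6/PEG300. Tumors were collected at intervals after dosing, frozen and homogenized in an equal volume of ice-cold PBS. Compound levels were measured by LC-MS/MS (LOQ 3 ng/mL).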

Rattus norvegicus [2] = experiment: Toxicity in nude Rowett rat xenografted with human RT112 cells assessed as weight loss at 10 mg/kg, po qd administered for 20 days; type: organism-based, RT-112; set-up: dose 10 mg/kg, route oral; details: in vivo, 480 h
Procedure, shortened: (§3)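 Female nude Rowett rats carried subcutaneous RT112 tumors (1 × 10^6 cells in Matrigel), starting at about 100 mm3. The monophosphate salt was gavaged daily for 20 days at 5, 10 or 15 mg/kg (free base) in acetate buffer pH 4.6/PEG300 (1:1), n = 8. Body weight and morbidity were monitored; ANOVA with Dunnett's test.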

[3] = Cmax in plasma of RT112/luc1 cells implanted athymic nude mouse at 20 mg/kg, po by LC/MS/MS analysis; type: ADME, organism-based; set-up: dose 20 mg/kg, route oral
Procedure, shortened: (§4)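 Female athymic nude mice carried subcutaneous RT112/luc1 tumors (5×10^6 cells, 50% Matrigel; about 300–400 mm3). Dosing was either 5 mg/kg iv by tail vein in NMP/PEG200 (1:9) or 20 mg/kg oral suspension in PEG300/D5W (2:1). Groups of mice (n = 4) were sacrificed at 0.083–24 h. Plasma and tumor levels were measured by LC-MS/MS (LOQ 5 ng/mL, 10 ng/g).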

[4] = target: Vascular endothelial growth factor receptor 2 (Homo sapiens, UniProt P35968); experiment: Inhibition of recombinant VEGFR2
Procedure, shortened: (§5)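 Purified recombinant kinases under optimized conditions, with peptide substrates and ATP at each kinase's Km. Phosphorylation was read out by microfluidic mobility shift, and IC50 values were obtained.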

Rattus norvegicus [5] = experiment: Inhibition of FGFR autophosphorylation in RT112 tumour bearing po dosed nude Rowett rat assessed as decrease in pFRS2 concentration administered as a single dose by Western blot analysis; type: functional, organism-based
Procedure, shortened: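 RT112 subcutaneous xenografts in female nude Rowett rats (n = 4). Single oral gavage of the monophosphate salt at 4.25 or 8.51 mg/kg (free base equivalents) in acetic acid–acetate buffer pH 4.6/PEG300 (1:1). Tumors were collected at time points up to 24 h, frozen, homogenized and lysed. Western blots probed pFRS2(Tyr196) and pMAPK, with total FRS2, total MAPK or β-tubulin as loading controls.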

BaF3 [6] = experiment: Antiproliferative activity against mouse wild type BAF3 cells assessed as decrease in cell viability by luminescence-based assay
Procedure, shortened: (§6)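 IL-3-independent BaF3 or BaF3 Tel-TK cells were grown in RPMI-1640 with 10% FBS and seeded at 4250 cells/well in 384-well plates. Compound serially diluted in DMSO was pin-transferred, followed by 48 h at 37 °C, 5% CO2. Viability was read by Bright-Glo luciferase luminescence.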

HT1197 = experiment: Antiproliferative activity against human HT1197 cells after 72 hrs; type: functional, cell-based; details: HT1197, 72 h; procedure, shortened: as §1
Tumour [7] = experiment: Drug uptake in tumor of nude rowett rat bearing human RT112 cells at 4.25 mg/kg, po administered as a single dose after 16 hrs by LC-MS/MS analysis; type: ADME, organism-based, Neoplasm, RT-112; set-up: dose 4.25 mg/kg, route oral; details: in vivo; procedure, shortened: as §2
Tumour [8] = experiment: Cmax in tumor of RT112/luc1 cells implanted athymic nude mouse at 20 mg/kg, po by LC/MS/MS analysis; type: ADME, organism-based, Neoplasm; set-up: dose 20 mg/kg, route oral; details: in vivo; procedure, shortened: as §4
Rattus norvegicus [9] = species: Rattus norvegicus; experiment: Hepatic blood flow in Wistar rat; type: ADME, organism-based, Liver
[10] = target: Serine/threonine-protein kinase N1 (Homo sapiens, UniProt Q16512); experiment: Inhibition of recombinant PKN1
Procedure, shortened: (§7)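 Purified recombinant kinases under optimized conditions with peptide substrates. ATP was set at each kinase's Km. Phosphorylation was read by microfluidic mobility-shift separation of substrate and product; IC50 determined.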

Tumour [11] = experiment: Dose normalized AUC in tumor of RT112/luc1 cells implanted athymic nude mouse at 20 mg/kg, po by LC/MS/MS analysis; type: ADME, organism-based, Neoplasm; set-up: dose 20 mg/kg, route oral; details: in vivo; procedure, shortened: as §4
[12] = Antiproliferative activity against human JMSU1 cells overexpressing wild type FGFR3 after 72 hrs; type: functional, cell-based; details: JMSU-1, 72 h; procedure, shortened: as §1
BaF3 [13] = experiment: Antiproliferative activity against mouse BAF3 cell line transformed with TEL-FGFR3 construct after 48 hrs by luciferase bioluminescent assay; type: functional, cell-based; details: BaF3, 48 h; procedure, shortened: as §6
Mus musculus = experiment: Antiangiogenic activity in po dosed FVB mouse agar chamber model assessed as inhibition of b-FGF-induced angiogenesis around the capsule; type: functional, organism-based
Procedure, shortened: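 Female FVB mice implanted subcutaneously with perfluoroalkoxy-Teflon chambers holding 0.8% agar with 20 U/mL heparin, with or without dog VEGF 2 μg/mL or bFGF 0.3 μg/mL. Oral dosing at 10, 30, 50 mg/kg/day in 10% NMP/PEG300 (5 mL/kg), started before implantation and continued 3 days. Capsules were removed 24 h after the last dose. Readout was capsule weight and Tie-2 by ELISA, as % inhibition against vehicle and no-growth-factor background.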

Insulin receptor = Insulin receptor (Homo sapiens, UniProt P06213); experiment: Inhibition of recombinant INSR; procedure, shortened: as §5
[14] = Volume of distribution at steady state in Wistar rat at 5 mg/kg, iv by LC-MS/MS analysis; type: ADME, organism-based; set-up: dose 5 mg/kg, route intravenous; details: in vivo, read-out: Vdss
Procedure, shortened: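 Female Wistar rats received 5 mg/kg iv into the femoral vein in NMP/PEG200 (1:9), or the monophosphate salt orally at 10 mg/kg (free base) in acetate buffer pH 4.6/PEG300. Serial sublingual plasma samples were taken from 0.083 to 24 h.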

Rattus norvegicus [15] = experiment: Toxicity in nude Rowett rat xenografted with human RT112 cells assessed as morbidity at 5 mg/kg, po qd administered for 20 days; type: organism-based, RT-112; set-up: dose 5 mg/kg, route oral; details: in vivo, 480 h; procedure, shortened: as §3
[16] = target: Interleukin-1 receptor-associated kinase 4 (Homo sapiens, UniProt Q9NWZ3); experiment: Inhibition of recombinant IRAK4; procedure, shortened: as §7
Cytochrome P450 2D6 = Cytochrome P450 2D6 (Homo sapiens, UniProt P10635); experiment: Inhibition of CYP2D6 using AMMC as substrate; type: ADME
Procedure, shortened: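 Human CYP450 inhibition was measured with isoform-specific fluorogenic probe substrates: CEC for 1A2 and 2C19, MFC for 2C9, AMMC for 2D6. Incubation was at 37 °C with an NADPH-regenerating system in 384-well format. Metabolite was quantified by fluorescence, and IC50 was obtained by curve fitting.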

Chain of Cytochrome P450 2D6 (P10635 whole entry, canonical isoform): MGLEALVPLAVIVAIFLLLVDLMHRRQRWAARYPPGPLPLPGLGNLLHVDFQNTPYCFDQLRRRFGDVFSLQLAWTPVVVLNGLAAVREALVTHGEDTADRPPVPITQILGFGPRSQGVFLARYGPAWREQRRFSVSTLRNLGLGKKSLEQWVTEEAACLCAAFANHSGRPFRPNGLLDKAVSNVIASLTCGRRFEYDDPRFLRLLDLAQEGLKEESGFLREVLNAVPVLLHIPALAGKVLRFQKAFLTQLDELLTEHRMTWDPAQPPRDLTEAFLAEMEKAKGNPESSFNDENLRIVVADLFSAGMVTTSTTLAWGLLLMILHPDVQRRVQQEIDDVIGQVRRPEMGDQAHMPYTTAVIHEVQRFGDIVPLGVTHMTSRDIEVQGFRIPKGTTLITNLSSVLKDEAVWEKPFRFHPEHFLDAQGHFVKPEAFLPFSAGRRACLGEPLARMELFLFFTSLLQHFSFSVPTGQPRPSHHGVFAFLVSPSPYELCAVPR
Chain of Interleukin-1 receptor-associated kinase 4 (Q9NWZ3 whole entry): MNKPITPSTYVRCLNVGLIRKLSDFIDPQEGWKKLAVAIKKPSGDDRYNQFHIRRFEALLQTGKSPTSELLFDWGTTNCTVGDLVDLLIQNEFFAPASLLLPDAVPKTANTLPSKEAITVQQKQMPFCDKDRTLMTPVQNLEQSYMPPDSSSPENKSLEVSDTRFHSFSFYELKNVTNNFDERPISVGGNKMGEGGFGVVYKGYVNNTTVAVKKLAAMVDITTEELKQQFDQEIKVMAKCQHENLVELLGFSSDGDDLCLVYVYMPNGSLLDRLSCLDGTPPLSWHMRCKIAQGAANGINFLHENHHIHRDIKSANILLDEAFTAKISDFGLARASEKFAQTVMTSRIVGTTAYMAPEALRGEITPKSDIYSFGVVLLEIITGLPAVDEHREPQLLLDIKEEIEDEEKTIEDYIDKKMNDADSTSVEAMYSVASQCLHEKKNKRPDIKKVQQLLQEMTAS
Chain of Serine/threonine-protein kinase N1 (Q16512 whole entry): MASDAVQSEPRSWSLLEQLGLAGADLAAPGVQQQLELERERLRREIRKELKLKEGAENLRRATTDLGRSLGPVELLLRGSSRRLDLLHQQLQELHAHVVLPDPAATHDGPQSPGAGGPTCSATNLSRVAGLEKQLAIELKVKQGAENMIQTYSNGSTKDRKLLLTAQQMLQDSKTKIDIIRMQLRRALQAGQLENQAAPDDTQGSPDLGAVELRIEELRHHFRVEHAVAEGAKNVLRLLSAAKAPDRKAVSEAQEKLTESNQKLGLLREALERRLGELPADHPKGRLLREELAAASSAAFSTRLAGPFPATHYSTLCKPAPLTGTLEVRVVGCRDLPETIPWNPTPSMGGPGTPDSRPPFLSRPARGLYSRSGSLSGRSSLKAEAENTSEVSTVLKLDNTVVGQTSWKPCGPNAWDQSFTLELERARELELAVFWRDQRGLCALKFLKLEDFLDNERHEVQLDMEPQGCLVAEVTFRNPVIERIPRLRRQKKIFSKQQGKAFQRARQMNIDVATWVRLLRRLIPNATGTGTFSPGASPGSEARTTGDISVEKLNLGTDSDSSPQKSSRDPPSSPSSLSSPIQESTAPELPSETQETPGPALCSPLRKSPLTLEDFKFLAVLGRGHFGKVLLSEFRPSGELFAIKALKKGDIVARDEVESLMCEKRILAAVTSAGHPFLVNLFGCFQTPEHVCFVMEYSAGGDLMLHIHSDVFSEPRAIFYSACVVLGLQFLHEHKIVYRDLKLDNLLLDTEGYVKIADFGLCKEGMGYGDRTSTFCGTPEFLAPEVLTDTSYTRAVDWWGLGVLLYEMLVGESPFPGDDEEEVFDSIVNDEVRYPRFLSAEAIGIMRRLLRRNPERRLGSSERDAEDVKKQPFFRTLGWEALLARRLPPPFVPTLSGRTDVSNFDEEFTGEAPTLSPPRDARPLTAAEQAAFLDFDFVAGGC
Chain of Vascular endothelial growth factor receptor 2 (P35968 whole entry): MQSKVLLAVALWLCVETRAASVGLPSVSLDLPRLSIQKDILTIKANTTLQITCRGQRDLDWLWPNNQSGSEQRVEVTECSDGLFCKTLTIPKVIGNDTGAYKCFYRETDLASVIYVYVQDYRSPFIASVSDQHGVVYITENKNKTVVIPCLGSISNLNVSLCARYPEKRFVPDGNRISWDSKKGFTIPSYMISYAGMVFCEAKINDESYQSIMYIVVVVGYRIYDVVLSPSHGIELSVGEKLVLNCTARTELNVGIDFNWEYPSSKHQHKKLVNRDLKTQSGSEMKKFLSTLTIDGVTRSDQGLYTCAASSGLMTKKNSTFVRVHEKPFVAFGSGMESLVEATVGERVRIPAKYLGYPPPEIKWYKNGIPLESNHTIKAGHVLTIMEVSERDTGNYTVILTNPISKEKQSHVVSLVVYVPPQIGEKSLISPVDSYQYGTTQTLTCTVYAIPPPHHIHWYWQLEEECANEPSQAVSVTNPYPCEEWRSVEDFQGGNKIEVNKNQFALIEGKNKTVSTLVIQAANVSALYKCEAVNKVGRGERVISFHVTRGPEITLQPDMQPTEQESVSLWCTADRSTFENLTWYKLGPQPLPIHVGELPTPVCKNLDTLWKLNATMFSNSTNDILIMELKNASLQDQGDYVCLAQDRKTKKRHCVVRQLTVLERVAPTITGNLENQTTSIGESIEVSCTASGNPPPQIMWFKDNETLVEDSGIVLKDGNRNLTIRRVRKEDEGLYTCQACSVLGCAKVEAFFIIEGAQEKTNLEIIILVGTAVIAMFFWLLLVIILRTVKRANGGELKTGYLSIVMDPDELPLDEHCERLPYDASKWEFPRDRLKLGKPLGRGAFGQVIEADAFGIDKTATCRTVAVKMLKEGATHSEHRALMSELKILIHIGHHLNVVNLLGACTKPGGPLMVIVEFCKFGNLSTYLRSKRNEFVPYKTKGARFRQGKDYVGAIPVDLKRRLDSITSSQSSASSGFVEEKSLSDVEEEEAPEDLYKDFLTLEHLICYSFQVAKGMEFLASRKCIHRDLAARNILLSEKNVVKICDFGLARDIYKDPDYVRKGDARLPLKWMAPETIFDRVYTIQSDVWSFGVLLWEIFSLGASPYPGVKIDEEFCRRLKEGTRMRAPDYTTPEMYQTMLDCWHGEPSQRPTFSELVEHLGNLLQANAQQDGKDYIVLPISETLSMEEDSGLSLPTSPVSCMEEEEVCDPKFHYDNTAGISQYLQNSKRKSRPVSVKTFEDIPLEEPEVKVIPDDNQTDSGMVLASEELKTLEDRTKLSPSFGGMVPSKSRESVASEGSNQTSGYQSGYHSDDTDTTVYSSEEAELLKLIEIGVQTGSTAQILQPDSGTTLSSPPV
Chain of Insulin receptor (P06213 28-758 limits assumed): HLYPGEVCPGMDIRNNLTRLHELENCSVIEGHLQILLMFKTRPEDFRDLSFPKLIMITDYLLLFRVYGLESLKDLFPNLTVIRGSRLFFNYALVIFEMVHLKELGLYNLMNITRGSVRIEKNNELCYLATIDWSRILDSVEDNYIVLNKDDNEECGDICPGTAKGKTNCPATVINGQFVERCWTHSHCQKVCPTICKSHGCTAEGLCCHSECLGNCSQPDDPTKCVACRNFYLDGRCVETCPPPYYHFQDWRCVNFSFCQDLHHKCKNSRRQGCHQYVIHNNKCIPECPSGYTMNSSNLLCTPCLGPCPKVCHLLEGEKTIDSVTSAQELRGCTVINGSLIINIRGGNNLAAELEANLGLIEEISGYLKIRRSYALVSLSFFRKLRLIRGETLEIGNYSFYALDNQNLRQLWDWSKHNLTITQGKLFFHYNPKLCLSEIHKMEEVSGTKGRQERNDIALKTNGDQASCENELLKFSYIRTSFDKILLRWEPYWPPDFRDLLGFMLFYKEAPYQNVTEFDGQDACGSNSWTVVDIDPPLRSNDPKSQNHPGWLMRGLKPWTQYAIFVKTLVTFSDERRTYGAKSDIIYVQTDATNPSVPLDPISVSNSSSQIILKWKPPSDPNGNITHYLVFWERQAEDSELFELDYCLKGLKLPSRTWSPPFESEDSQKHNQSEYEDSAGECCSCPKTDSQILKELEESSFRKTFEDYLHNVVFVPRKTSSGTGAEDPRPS
Chain of Insulin receptor (P06213 763-1382 limits assumed): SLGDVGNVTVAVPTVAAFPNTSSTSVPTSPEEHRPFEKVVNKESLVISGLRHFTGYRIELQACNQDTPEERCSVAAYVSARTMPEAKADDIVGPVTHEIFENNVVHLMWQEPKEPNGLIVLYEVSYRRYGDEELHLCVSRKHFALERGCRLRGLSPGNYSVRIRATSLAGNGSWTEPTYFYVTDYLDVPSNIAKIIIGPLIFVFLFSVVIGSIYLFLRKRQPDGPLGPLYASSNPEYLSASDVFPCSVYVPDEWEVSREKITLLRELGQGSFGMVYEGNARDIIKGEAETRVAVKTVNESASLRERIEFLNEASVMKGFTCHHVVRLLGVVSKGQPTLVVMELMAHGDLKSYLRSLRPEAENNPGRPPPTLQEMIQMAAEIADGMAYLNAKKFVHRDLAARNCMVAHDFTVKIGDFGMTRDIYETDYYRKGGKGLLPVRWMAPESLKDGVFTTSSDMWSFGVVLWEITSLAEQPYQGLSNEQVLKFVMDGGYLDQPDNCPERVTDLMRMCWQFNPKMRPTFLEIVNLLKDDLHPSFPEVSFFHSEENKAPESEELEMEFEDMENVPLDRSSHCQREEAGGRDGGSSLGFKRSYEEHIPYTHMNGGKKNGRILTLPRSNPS

Drug uptake (Tumour [1]): 0.12 nmol/g | Cmax [3]: 420 nM | pIC50 [4]: 6.74 | pIC50 (BaF3 [6]): 5.73 | Drug uptake (Tumour [7]): 0.3 nmol/g | Cmax (Tumour [8]): 1.63 nmol/g | QH (Rattus norvegicus [9]): 55 mL/min/kg | pIC50 [10]: < 5.00 | AUC/dose (Tumour [11]): 1.85 nmol·h/g | pIC50 (BaF3 [13]): 8.70 | pIC50 (Insulin receptor): < 5.00 | Vd [14]: 9.6 L/kg | pIC50 [16]: < 5.00 | pIC50 (Cytochrome P450 2D6): < 5.00
Structure (SMILES): CCN1CCN(c2ccc(Nc3cc(N(C)C(=O)Nc4c(Cl)c(OC)cc(OC)c4Cl)ncn3)cc2)CC1.O=P(O)(O)O [INFIGRATINIB PHOSPHATE]
pIC50 (UMUC3): < 5.52 | Activity (Rattus norvegicus [2]): 4% | Activity (Rattus norvegicus [5]): Dose-dependent effect | pIC50 (HT1197): 5.94 | pIC50 [12]: 7.82 | inhibition (Mus musculus): Dose-dependent effect | Activity (Rattus norvegicus [15]): Non-toxic
